Experimental data: ChEMBL document CHEMBL4177761, “Highlights of the Structure-Activity Relationships of Benzimidazole Linked Pyrrolidines Leading to the Discovery of the Hepatitis C Virus NS5A Inhibitor Pibrentasvir (ABT-530)” (J Med Chem, 2018)

Assays:
[1] = Cmax in monkey at 2.5 mg/kg, po by LC-MS method; format: ADME, organism-based, Macaca mulatta; parameters: dose 2.5 mg/kg, route oral; conditions: rhesus monkey, in vivo
How it was run: (§1)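 Single dose in dog or monkey, 1 mg/kg IV or 2.5 mg/kg PO. Plasma drug measured by LC-MS after acetonitrile protein precipitation with an internal standard. Quantified by linear regression of parent/internal-standard peak-area ratio against spiked standards.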

[2] = Tmax in dog at 2.5 mg/kg, po by LC-MS method; format: ADME, organism-based, Canis lupus familiaris; conditions: in vivo; how it was run: as §1
[3] = AUClast in dog at 2.5 mg/kg, po by LC-MS method; format: ADME, organism-based, Canis lupus familiaris; parameters: dose 2.5 mg/kg, route oral, time 0 - last; conditions: in vivo; how it was run: as §1
[4] = Apparent volume of distribution in dog at 1 mg/kg, iv by LC-MS method; format: ADME, organism-based, Canis lupus familiaris; conditions: in vivo, read-out: Vc; how it was run: as §1
[5] = Plasma clearance in dog at 1 mg/kg, iv by LC-MS method; format: ADME, organism-based, Canis lupus familiaris; how it was run: as §1
[6] = molecular target: T1, Nonstructural protein 5A (Hepatitis C virus) (UniProt Q5L478); test: Inhibition of NS5A M28T mutant in HuH7 cell infected HCV genotype 1a H77 assessed as decrease in viral replication after 4 days by luciferase reporter gene assay relative to wild type protein; conditions: Hepatitis C virus (isolate H77)
T1 sequence (whole entry): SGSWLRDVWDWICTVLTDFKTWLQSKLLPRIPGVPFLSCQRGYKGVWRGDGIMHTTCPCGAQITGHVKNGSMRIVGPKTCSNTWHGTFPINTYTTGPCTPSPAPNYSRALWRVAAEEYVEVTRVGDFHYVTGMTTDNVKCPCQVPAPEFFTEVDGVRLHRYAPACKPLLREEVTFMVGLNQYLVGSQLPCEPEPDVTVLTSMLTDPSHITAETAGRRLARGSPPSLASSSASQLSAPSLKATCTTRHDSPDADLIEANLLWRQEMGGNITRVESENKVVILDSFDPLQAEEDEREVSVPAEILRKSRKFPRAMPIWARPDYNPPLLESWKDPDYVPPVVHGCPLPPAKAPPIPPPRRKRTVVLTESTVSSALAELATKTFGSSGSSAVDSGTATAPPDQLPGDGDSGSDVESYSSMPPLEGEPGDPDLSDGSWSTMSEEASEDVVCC
How it was run: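 Stable subgenomic luciferase replicons in Huh-7 cells: genotype 1a-H77 carrying NS5A substitutions M28T, Q30E, Q30R, Y93C, Y93H or Y93N, tested alongside the wild-type replicon. Cells are incubated 4 days with compound in DMEM with 5% FBS. Luciferase read-out, EC50 by 4-parameter logistic fit, and fold change versus wild type.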

[7] = Half life in monkey at 2.5 mg/kg, po by LC-MS method; format: ADME, organism-based, Macaca mulatta; conditions: rhesus monkey, in vivo; how it was run: as §1

What does the source list for `COC(=O)N[C@H](C(=O)N1CCC[C@H]1c1nc2cc([C@H]3CC[C@H](c4cc5nc([C@@H]6CCCN6C(=O)[C@@H](NC(=O)OC)[C@@H](C)OC)[nH]c5cc4F)N3c3cc(F)c(N4CCC(c5ccc(F)cc5)CC4)c(F)c3)c(F)cc2[nH]1)[C@@H](C)OC` [PIBRENTASVIR]?
Cmax [1]: 260 nM; Tmax [2]: 3.67 h; AUC(0-t) [3]: 5990 ng·h/mL; Vd [4]: 0.1 L/kg; clearance [5]: 1.62 mL/min/kg; fold change (FC) [6]: 2.1; half-life [7]: 5.69 h
